3 compounds from ChEMBL document CHEMBL4011632, “Design, Synthesis, and Evaluation of Thiazolidine-2,4-dione Derivatives as a Novel Class of Glutaminase Inhibitors” (J Med Chem, 2017) can be followed below.

Active and inactive are the calls of the source. The calls are words filed in the database; no cut-off is given here.

Assay [1] has as its system ASPC1. In words: Anticlonogenic activity against human Aspc-1 cells at 2 uM after 21 days by crystal violet staining based assay relative to control. Particulars: ASPC1, 504 h. The format is functional. In outline:
(§1)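 Anchorage-dependent colony formation: AsPC-1 cells seeded at 1000 cells/well in six-well plates and treated with compound. Colony formation is expressed as percent of vehicle treatment. Mean ± SD from at least three independent experiments, each in duplicate.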

Assay [2] addresses T1, Glutaminase liver isoform, mitochondrial (Homo sapiens, UniProt Q9UI32).
T1 sequence (Q9UI32 whole entry): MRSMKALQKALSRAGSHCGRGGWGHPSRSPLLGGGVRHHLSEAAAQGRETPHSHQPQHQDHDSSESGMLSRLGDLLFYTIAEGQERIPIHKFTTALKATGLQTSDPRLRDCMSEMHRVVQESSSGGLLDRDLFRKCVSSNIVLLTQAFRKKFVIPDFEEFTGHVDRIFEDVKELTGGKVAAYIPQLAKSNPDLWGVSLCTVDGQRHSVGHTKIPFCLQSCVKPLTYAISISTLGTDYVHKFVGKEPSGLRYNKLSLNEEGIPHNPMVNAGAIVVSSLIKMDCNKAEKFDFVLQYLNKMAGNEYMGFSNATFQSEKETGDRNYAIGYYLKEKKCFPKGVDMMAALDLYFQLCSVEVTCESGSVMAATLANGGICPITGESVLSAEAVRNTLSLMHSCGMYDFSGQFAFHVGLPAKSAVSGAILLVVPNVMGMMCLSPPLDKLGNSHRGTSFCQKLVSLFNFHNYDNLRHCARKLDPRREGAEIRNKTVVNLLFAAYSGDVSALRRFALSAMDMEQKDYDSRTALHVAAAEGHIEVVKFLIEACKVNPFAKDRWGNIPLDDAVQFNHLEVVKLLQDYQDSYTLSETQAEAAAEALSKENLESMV
In words: Inhibition of recombinant human His-tagged GAB (P56 to V602 residues) expressed in Escherichia coli C41(DE3)pLysS using glutamine as substrate preincubated for 10 mins followed by substrate addition measured after 60 mins by glutamate dehydrogenase coupled enzyme assay.

In assay [3] the target is T2, Glutaminase kidney isoform, mitochondrial (Homo sapiens, UniProt O94925).
T2 sequence (O94925 whole entry): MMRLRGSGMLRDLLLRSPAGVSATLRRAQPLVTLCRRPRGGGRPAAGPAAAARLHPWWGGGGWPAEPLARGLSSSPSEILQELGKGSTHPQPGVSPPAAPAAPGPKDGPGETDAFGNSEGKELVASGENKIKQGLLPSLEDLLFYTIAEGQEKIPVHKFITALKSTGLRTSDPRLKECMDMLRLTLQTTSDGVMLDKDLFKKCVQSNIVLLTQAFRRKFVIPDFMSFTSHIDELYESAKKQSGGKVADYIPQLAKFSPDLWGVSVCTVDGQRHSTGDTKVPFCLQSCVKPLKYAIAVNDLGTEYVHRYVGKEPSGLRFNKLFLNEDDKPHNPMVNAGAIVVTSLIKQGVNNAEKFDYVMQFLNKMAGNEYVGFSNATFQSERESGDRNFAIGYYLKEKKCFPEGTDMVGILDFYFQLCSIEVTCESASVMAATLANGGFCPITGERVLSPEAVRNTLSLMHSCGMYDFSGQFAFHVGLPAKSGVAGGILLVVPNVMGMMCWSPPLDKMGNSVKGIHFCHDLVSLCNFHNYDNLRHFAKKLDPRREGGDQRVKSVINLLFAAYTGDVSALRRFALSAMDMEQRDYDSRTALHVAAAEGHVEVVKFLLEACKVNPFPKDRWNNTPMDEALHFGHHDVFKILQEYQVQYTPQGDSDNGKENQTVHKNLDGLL
In words: Inhibition of recombinant human His-tagged KGA (L123 to L669 residues) expressed in Escherichia coli BL21(DE3)pLysS using glutamine substrate preincubated for 10 mins followed by substrate addition measured after 60 mins by glutamate dehydrogenase coupled enzyme assay.

The target of assay [4] is T2, Glutaminase kidney isoform, mitochondrial. Kind of assay: Inhibition of recombinant human MCF7 cells derived His-tagged GAC (L123 to S598 residues) expressed in Escherichia coli C41(DE3)pLysS using glutamine as substrate preincubated for 10 mins followed by substrate addition measured after 60 mins by glutamate dehydrogenase coupled enzyme assay. In outline: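 Human GAC cloned from MCF7 cDNA into pET28a(+) as a His-tagged construct. Expressed in E. coli C41(DE3)pLysS in Terrific Broth with kanamycin, induced with 1 mM IPTG for 6 h at 25 °C. Purified on Ni2+ resin with 500 mM imidazole elution and exchanged into 50 mM NaH2PO4, 50 mM Tris-HCl pH 8.0, 2 mM DTT, 50% glycerol. Activity measured by two-step glutaminase assay.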

For assay [5], the species on record is Homo sapiens. Kind of assay: Selectivity index, ratio of IC50 for recombinant human His-tagged GAB (P56-V602 residues) expressed in Escherichia coli C41(DE3)pLysS to IC50 for recombinant human His-tagged KGA (L123 to L669 residues) expressed in Escherichia coli BL21(DE3)pLysS.
The subject of assay [6] is ASPC1. Kind of assay: Anticlonogenic activity against human Aspc-1 cells at 10 uM after 21 days by crystal violet staining based assay relative to control. The format is functional. Particulars: ASPC1, 504 h. In outline:
as §1

In assay [7] the test system is ASPC1. In words: Growth inhibition of human Aspc-1 cells after 72 hrs by MTS assay. To be noted: ASPC1, 72 h. Type of assay: functional, cell-based. In outline:
(§2)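 Growth inhibition by MTS viability read-out. Cells seeded in 96-well plates at 4000/well (AsPC-1) or 8500/well (MDA-MB-231). Mean ± SD from at least three independent experiments, each in duplicate.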
On the technique in general: Formazan colour is commonly taken as a measure of viable cells.

Assay [8] deals with MDA-MB-231. Kind of assay: Growth inhibition of human MDA-MB-231 cells after 72 hrs by MTS assay. The format is functional, cell-based. Particulars: MDA-MB-231, 72 h. In outline: as §2
Assay [9] has as its target T3, Peroxisome proliferator-activated receptor delta (Homo sapiens) (UniProt Q03181).
T3 sequence (whole entry): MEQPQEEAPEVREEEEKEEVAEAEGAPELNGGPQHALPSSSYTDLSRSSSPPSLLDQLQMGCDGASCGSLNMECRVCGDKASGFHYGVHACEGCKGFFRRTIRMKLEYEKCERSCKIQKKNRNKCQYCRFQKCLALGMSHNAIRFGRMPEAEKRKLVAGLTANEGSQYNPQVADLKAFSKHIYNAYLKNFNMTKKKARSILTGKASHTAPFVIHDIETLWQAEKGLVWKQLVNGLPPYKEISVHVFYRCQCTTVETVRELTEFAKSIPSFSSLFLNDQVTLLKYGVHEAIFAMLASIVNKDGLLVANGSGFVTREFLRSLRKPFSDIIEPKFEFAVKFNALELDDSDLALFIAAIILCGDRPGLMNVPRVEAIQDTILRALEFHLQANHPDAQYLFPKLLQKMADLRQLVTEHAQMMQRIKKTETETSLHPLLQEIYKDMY
In words: Transactivation of GAL4-DBD fused human PPARdelta LBD (165 to 441 residues) expressed in African green monkey CV1 cells after 18 to 24 hrs by luciferase reporter gene assay. Type of assay: cell-based.

Assay [10] is filed under the species Homo sapiens. Kind of assay: Selectivity ratio of IC50 for recombinant human His-tagged KGA K507A mutant expressed in Escherichia coli BL21(DE3)pLysS to IC50 for human His-tagged KGA (L123 to L669 residues) expressed in Escherichia coli BL21(DE3)pLysS.

A word on the inhibition: it is the percentage by which the read-out fell short of the control. As usually defined, the IC50 is the concentration at which inhibition is half-maximal. In turn, `O=C1NC(=O)/C(=C/c2ccc(-c3ccc(-n4c(-c5cccs5)cc(/C=C5\SC(=O)NC5=O)c4-c4cccs4)cc3)cc2)S1` displayed an inhibition at 2 µM in assay [1] of 64%. Besides, the IC50 in [2] came out at 0.102 µM; in assay [3], 0.05 µM; in [4], 0.049 µM; in assay [7], 14.8 µM; in assay [8], 28.7 µM. For the same compound, the Ratio IC50 in assay [5] stood at 2. Besides, in [6], the inhibition at 10 µM was found to be 87%. Further, in assay [9], the outcome was inactive.
In turn, `Cc1cc(/C=C2\SC(=O)NC2=O)c(C)n1-c1ccc(-c2ccc(/C=C3\SC(=O)NC3=O)c(Cl)c2)cc1` displayed an inhibition at 2 µM in assay [1] of 18%. Also, the IC50 in [2] is 4.19 µM; in assay [3] it was 0.057 µM; in [4], 0.255 µM; in assay [7], > 50 µM; in assay [8], > 50 µM. For the same compound, the figures for the Ratio IC50 in assay [5] and in assay [10] were 74 and 4.7, respectively. This compound gave an inhibition at 10 µM in assay [6] of 51%. Besides, the outcome in [9] was inactive.
For `Cc1cc(/C=C2\SC(=O)NC2=O)c(C)n1-c1ccc(-c2ccc(/C=C3\SC(=O)NC3=O)cc2)cc1`, the inhibition at 2 µM in assay [1] worked out at 13%. For the same compound, the half-maximal inhibitory concentration (IC50) came out at 1.19 µM in assay [2]; 0.102 µM in assay [3]; 0.381 µM in assay [4]; 34.5 µM in assay [7]; 42 µM in assay [8]. The Ratio IC50 was determined as 12 in [5] and 10.2 in assay [10]. The compound further returned an inhibition at 10 µM in [6] of 59%.
